Test results: ChEMBL document CHEMBL3784994, “Systematic comparison of the mono-, dimethyl- and trimethyl 3-hydroxy-4(1H)-pyridones - Attempted optimization of the orally active iron chelator, deferiprone” (Eur J Med Chem, 2016)

Columns and labels:
[1] = Octanol-water partition coefficient, log P of the compound by shake-flask method; assay type: physicochemical
Summary of the method: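 Shake-flask partition between n-octanol and 25 mM MOPS, pH 7.4, at 25°C. Buffered solution and octanol were mixed at different ratios, stirred vigorously for 15 s, and separated by centrifugation. Aqueous UV absorbance was read before and after partition. P = (A0−A1)Vaq/(A1Vo).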

[2] = Binding affinity to iron(3) assessed as pFe3+ values after 10 to 30 mins
Liver microsome [3] = assay: Drug metabolism in human liver microsomes assessed as glucuronidation at 10 uM after 24 hrs by mass spectrophotometry in presence of NADPH and UDPGA; assay type: ADME
Summary of the method: (§1)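 Pooled mixed-gender human liver microsomes (1 mg/mL) with 10 µM hydroxypyridinone in 100 mM PBS, with NADPH and UDPGA systems. Incubated at 37°C for 24 h with gentle shaking, in triplicate; the blank omitted microsomes. Stopped with 4% phosphoric acid and internal standard added, then centrifuged. Cation-exchange SPE, then UPLC–tandem MS on C18 to identify metabolites and quantify % metabolized.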

[4] = Binding affinity to iron(3) assessed as pFe3+ values after 5 mins
Summary of the method: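 Spectrophotometric titration of ligand with iron(III) in 0.1 M KCl, using a 50 mm path cuvette. KOH was added in 0.1 pH unit steps. After readings were stable (<0.001 pH unit over 3 s), there was a 5 min equilibration, then the spectrum was recorded. Constants were fitted with pHab. pFe3+ was computed at total Fe3+ 1 µM, total ligand 10 µM, pH 7.4.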

Liver microsome [5] = assay: Drug metabolism in human liver microsomes assessed as hydroxylation at 10 uM after 24 hrs by mass spectrophotometry in presence of NADPH and UDPGA; assay type: ADME; summary of the method: as §1

Compound | logP [1] | Activity [2] | Drug metabolism (Liver microsome [3]) | Activity [4] | Drug metabolism (Liver microsome [5])
Cn1cc(O)c(=O)cn1 | -0.85 | 17.2 |  |  | 
Cc1[nH]cc(C)c(=O)c1O | -0.13 |  | metabolite_detected | 19.2 | 
Cc1c(O)c(=O)ccn1C [DEFERIPRONE] |  | 20.6 | metabolite_detected | 20.7 | metabolite_detected
Cn1cc(O)c(=O)c(F)c1 | -0.85 |  |  |  | 
COc1c[nH]ccc1=O | -0.85 |  |  |  | 
COc1c[nH]cc(C)c1=O | -0.51 |  |  |  | 
COc1cn(C)cc(C)c1=O | -0.85 |  |  |  | 
Cc1cc(=O)c(F)c[nH]1 | -0.51 |  |  |  | 
Cc1cn(C)cc(O)c1=O | -0.93 |  | metabolite_detected | 20.5 | 
Cc1nccc(O)c1O | -0.58 |  | metabolite_detected | 20.2 | metabolite_detected
Cn1ccc(=O)c(O)c1F | -0.85 |  |  |  | 
Cc1cc(=O)c(O)c[nH]1 | -0.73 |  |  | 20.1 | 
Cc1cn(C)c(C)c(O)c1=O | -0.51 |  | metabolite_detected | 19.7 | 
Cc1cc(=O)c(O)cn1C | -1.19 |  | metabolite_detected | 20.4 | 
Cc1c[nH]cc(O)c1=O | -0.59 |  | metabolite_detected | 20.1 | metabolite_detected
COc1c[nH]cc(CN(C)C)c1=O | -0.85 |  |  |  | 
Cn1ccc(=O)c(O)n1 | -0.85 | 14.8 |  |  | 
